Series [1] in a line: Cytotoxicity against african green monkey COS7 cells expressing human p22phox assessed as cell viability at 25 to 50 uM after 15 mins by luminogenic assay. Type of series: cell-based. The conditions noted are these: chlorocebus aethiops, cos-7, 0.25 h. In short, it runs like this:
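COS-22 cells plated at 2.5 x 10³ cells/well in OPTIMEM, exposed 15 min to compounds at various concentrations; dead-cell protease release read with luminogenic AAF peptide substrate, signal before and after digitonin used to derive % dead; reported as % live cells (100 − % dead) per well.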

The target in another series is T1, NADPH oxidase 4 (Homo sapiens, UniProt Q9NPH5).
T1 sequence (Q9NPH5 whole entry): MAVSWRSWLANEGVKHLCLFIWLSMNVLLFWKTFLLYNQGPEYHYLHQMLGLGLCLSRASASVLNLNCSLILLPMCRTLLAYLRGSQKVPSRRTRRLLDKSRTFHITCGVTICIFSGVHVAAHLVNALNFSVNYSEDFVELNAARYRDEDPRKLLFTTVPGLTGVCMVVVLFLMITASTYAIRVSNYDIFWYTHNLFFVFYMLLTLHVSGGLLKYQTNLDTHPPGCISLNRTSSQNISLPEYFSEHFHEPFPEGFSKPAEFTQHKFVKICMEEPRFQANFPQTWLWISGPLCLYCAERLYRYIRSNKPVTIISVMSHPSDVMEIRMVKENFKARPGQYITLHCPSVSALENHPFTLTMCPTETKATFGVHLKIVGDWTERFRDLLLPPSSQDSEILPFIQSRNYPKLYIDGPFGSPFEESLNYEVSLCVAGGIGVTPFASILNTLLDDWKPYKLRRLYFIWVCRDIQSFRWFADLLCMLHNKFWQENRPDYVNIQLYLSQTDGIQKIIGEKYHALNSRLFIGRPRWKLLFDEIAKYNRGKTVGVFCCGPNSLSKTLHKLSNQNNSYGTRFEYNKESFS
The series can be described thus: Inhibition of full length human NOX4 transfected in COS 22 cells assessed as inhibition of ROS generation by measuring H2O2 production by fluorescence assay. The following applies: read-out: IC50.

Take `C=C(C)C[C@@H]1N[C@H]2CC(C)(C)[C@@H]1c1c(Br)cccc12` (racemic): in series [1], the Activity result was “Non-toxic”. Besides, the IC50 at NADPH oxidase 4 was above 100 µM.

What is called IC50 is the point on the concentration scale where inhibition reaches its midpoint.
